Screening results as filed in PubChem BioAssay.
Shown are actives, neighbours in structure and some others; about 3% of the full set was active somewhere.
MEKK2mut PB1 HTS – MEK5 binding signal on mutant MEKK2 PB1, primary screen, biochemical, multiplex bead flow cytometry, Alexa488-MEK5; AID 1530, 2009; Alexa488-MEK5 binding to MEKK2 mutant; percent response, % at 10 µM; hit rate 0.35% among 290,000; in the data active = percent response above about 24%, passing the limit was not always enough
MEKK2 WT-MEK5 – modulators of MEK5 binding to wildtype MEKK2, primary screen, biochemical, multiplex bead flow cytometry, Alexa488-MEK5 | hit rate 1.1% among 290,000 | binding response (% of control), % at 10 µM | Mitogen-activated protein kinase kinase kinase 2 (Homo sapiens), Q9Y2U5 | Alexa488-MEK5 binding to MEKK2 WT; actives lie on both sides; in the data active = binding response below about 67% or above about 130%
MEKK3 PB1 HTS – modulators of MEKK3-MEK5 PB1 binding, primary screen, biochemical, wildtype MEKK3, multiplex bead flow cytometry, Alexa488-MEK5 | binding response (% of control), % at 10 µM | bead-based flow cytometry, Alexa488-MEK5 binding to MEKK3; actives lie on both sides; 0 = blocked by unlabeled MEK5, 100 = vehicle | Mitogen-activated protein kinase kinase kinase 3 (Homo sapiens), Q99759 | AID 1529, 2009 | hit rate 1.4% among 290,000;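 active = binding response more than 3 SD above or below the average of its plate-row segment, actives on both sides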;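 also: Alexa488 bead fluorescence after subtracting the streptavidin-only scavenger bead signal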
Apaf1 inhib – inhibitors of human Apaf-1 apoptosome, primary screen, biochemical, DEVD-Rh110 fluorescence, uHTS | AID 489030, 2010 | inhibition, % at 20 µM | reconstituted apoptosome caspase-3 activity | hit rate 0.71% among 330,000; active = inhibition of at least 40% at 20 µM;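 also: plate controls were DMSO wells for no effect and DEVD-CHO caspase inhibitor wells for full effect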
Target sequence (O14727 whole entry, looked up): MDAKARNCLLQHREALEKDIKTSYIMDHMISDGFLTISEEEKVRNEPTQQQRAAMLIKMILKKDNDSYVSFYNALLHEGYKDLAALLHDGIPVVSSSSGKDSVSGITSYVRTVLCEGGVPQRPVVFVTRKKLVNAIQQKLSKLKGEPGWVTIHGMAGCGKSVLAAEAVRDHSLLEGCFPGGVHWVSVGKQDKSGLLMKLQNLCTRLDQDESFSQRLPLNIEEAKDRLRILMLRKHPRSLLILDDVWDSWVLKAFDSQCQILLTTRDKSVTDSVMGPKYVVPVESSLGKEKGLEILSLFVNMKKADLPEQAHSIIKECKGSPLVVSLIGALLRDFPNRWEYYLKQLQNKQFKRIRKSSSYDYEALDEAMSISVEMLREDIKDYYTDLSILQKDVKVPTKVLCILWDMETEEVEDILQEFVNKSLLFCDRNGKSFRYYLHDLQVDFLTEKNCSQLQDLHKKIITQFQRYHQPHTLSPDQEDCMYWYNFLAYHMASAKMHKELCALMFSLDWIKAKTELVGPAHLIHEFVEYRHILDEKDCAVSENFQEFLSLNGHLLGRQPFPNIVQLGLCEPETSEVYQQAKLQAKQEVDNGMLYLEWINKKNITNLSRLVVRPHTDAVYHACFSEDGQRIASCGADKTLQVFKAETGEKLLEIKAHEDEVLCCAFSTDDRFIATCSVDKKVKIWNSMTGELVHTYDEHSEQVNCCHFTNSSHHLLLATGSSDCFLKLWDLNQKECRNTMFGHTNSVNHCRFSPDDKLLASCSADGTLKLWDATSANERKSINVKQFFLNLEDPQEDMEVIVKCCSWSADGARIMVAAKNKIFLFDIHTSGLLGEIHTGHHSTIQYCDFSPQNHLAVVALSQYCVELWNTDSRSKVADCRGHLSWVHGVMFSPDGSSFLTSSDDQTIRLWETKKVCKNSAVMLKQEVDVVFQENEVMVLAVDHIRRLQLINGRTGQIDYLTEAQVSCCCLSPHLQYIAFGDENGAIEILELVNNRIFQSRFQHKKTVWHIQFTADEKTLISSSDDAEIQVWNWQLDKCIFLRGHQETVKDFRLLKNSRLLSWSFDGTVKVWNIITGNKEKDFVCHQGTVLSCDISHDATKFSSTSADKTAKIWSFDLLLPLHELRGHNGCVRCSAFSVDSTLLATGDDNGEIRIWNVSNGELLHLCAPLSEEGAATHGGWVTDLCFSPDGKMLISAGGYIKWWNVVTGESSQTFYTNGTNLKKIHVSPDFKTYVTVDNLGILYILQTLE
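detection = Rh110 fluorescence intensity | test system = biochemical Apaf-1 apoptosome reconstitution | also added = cytochrome c and DEVD-Rh110 substrate | schedule = 30 min plus 50 min, RT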
UBC13 inh – UBC13 polyubiquitin chain formation inhibitors, primary screen, biochemical, TR-FRET, uHTS | hit rate 0.47% among 330,000 | inhibition, % at 20 µM | Ubiquitin-conjugating enzyme E2 N (Homo sapiens), P61088; in the data active = inhibition above about 45%, passing the limit was not always enough
UCH37 inh – inhibitors of human UCH37 deubiquitinase, primary screen, biochemical, Ub-AMC cleavage, fluorescence; hit rate 0.33% among 330,000; inhibition, % (no concentration beside the values); purified proteasome/UCH37; AID 588478, 2011;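 active = mean inhibition over replicate wells above about 20%, limit read from the data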;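 also: 0% = compound-free wells with enzyme and 100% = wells lacking proteasome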
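Test system – human UCH37 enzyme supplied as purified proteasome complex · Incubation – 30 min preincubation with enzyme, 25 min cleavage at room temperature · Detection – AMC fluorescence from Ub-AMC cleavage, excitation 355 nm, emission 460 nm · Benchmarks – no-proteasome wells (full inhibition) and compound-free wells (no inhibition)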
MEKK2wt confirm – modulators of MEK5 binding to wildtype MEKK2, confirmation, biochemical, single concentration, multiplex bead flow cytometry; shares compounds with MEKK3 PB1 HTS; Alexa488-MEK5 binding to MEKK2 WT; actives lie on both sides; binding response (% of control), % at 10 µM; hit rate 2.4% among 5,900; in the data active = binding response below about 16% or above about 210%; inactive = in between
MEKK2mut confirm – mutant MEKK2 PB1-MEK5 binding signal retest – biochemical, single concentration, multiplex bead flow cytometry, confirmation. Alexa488-MEK5 binding to MEKK2 mutant. shares compounds with MEKK3 PB1 HTS. hit rate 2% among 5,900. AID 1893, 2009. percent response, % at 10 µM; in the data active = percent response mostly above about 71%, no sharp cut-off; inactive = mostly below about 38%;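 also: higher means compound restores mutant binding toward wildtype level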
MEKK3 confirm – MEKK3 wild-type PB1 binding to MEK5, inhibitors, confirmation, biochemical, bead multiplex flow cytometry, single concentration, wildtype | hit rate 1.8% among 5,900 | Alexa488-MEK5 binding to MEKK3; hits give low values | binding response (% of control), % at 10 µM | shares compounds with MEKK3 PB1 HTS;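 active = binding response below 72% of control, or above a set upper limit, though filed actives all read lower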;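 also: 100% = DMSO only wells and 0% = binding blocked by excess unlabeled MEK5; lower values mean stronger disruption of MEK5 binding to MEKK3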
Casp3 UBC13 ctr – CASP3 inhibitor validation, counterassay for project on UBE2N polyubiquitination blockers, biochemical, one dose; shares compounds with UBC13 inh; Recombinant caspase-3, Caspase-Glo 3/7 luminescence, 60 min; inhibition, % at 20 µM; hit rate 4% among 1,400; AID 488856, 2010;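 active = mean inhibition across replicates above about 26%, limit read from the data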;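 also: plate controls were DMSO with caspase-3 for no effect and DMSO wells lacking enzyme for full effect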
UBC13 confirm – UBC13 polyubiquitination inhibitors, single-point retest, confirmation, biochemical, TR-FRET, single concentration; shares compounds with UBC13 inh; inhibition, % at 10 µM; hit rate 68% among 1,400; in the data active = inhibition above about 45%
Apaf-1 inh conf2 – Apaf-1 inhibitors, single-dose retest, confirmation, biochemical, fluorescence, DEVD-Rh110, 20 µM. shares compounds with Apaf1 inhib. reconstituted apoptosome, caspase-3 DEVD-Rh110 fluorescence. inhibition, % at 20 µM. hit rate 25% among 1,800;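 active = mean inhibition of at least 40% at 20 µM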;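 also: plate controls were DMSO wells for no effect and DEVD-CHO caspase inhibitor control wells for full effect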
Rh110 interf inh – Rh110 fluorescence interference by putative Apaf-1 inhibitors, confirmation, artefact control for Apaf-1 inhibitor project, biochemical, 20 µM; activation (fluorescence interference), % at 20 µM; 1,800 tested, under 10 active; shares compounds with Apaf1 inhib; AID 504615, 2011; quenched caspase reaction;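 active = signal rise of 40% or more at 20 µM, treated as a fluorescence artifact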
Fluor interf inh – fluorescence interference of Apaf-1 inhibitor hits, dose response, artefact control for Apaf-1 inhibitor project; shares compounds with Apaf1 inhib; fluorescence interference counterscreen, Apaf-1 assay format; 460 tested, under 10 active; AID 588538, 2011; IC50, µM; call rule not given here
* marks the source's active call; other numbers are inactive results; [ ] = dose if it differs, or a comment.

`CCN1CCN(Cc2ccc(NC(=O)c3cc(NC(=O)C(=O)c4c[nH]c5ccccc45)cc(OC)c3)cc2C(F)(F)F)CC1` gave MEKK2mut PB1 HTS 131*, MEKK2 WT-MEK5 195*, MEKK3 PB1 HTS 109, Apaf1 inhib 41*, UBC13 inh 55*, UCH37 inh 4, MEKK2wt confirm 227*, MEKK2mut confirm 146*, MEKK3 confirm 112, Casp3 UBC13 ctr -4, UBC13 confirm 76*, Apaf-1 inh conf2 24 and Rh110 interf inh 1.
`COc1ccc(C(=O)NC(=S)N2CCN(c3ccccc3O)CC2)cc1` gave Apaf1 inhib -6, UBC13 inh -4 and UCH37 inh 6.
For Oc1ccccc1/C=N/Nc1cc(N2CCCC2)nc(N2CCCC2)n1 the results were MEKK2mut PB1 HTS 40, MEKK2 WT-MEK5 181*, MEKK3 PB1 HTS 102, Apaf1 inhib 98*, UBC13 inh -12, MEKK2wt confirm 152, MEKK2mut confirm 22, MEKK3 confirm 107, Apaf-1 inh conf2 100*, Rh110 interf inh 4 and Fluor interf inh >100.
`O=C(Oc1cccccc1=O)c1ccccc1` gave MEKK2mut PB1 HTS -9, MEKK2 WT-MEK5 95, MEKK3 PB1 HTS 96, Apaf1 inhib -16, UBC13 inh 1 and UCH37 inh 0.
Screening Cc1[nH]n(-c2ccc([N+](=O)[O-])cc2)c(=O)c1C=NCCN1CCN(C(=O)c2ccc(F)cc2)CC1 returned Apaf1 inhib -2, UBC13 inh 2 and UCH37 inh -1.
